Assay outcomes from PubChem.
Sampled rows, rich in hits. Any-hit rate of the full collection: about 3.5%.
MrgX1 agonist = agonists of human MrgX1 receptor. MrgX1-HEK293 cells, Fluo-4 calcium fluorescence, agonist mode; active compounds read high. B-score at 10 µM. 310,000 compounds, 0.44% hits;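 active = calcium response B-score plate-corrected fluorescence ratio at least 3 library SD, with starting fluorescence B-score inside 5 SD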
Target sequence (Q96LB2 whole entry, looked up): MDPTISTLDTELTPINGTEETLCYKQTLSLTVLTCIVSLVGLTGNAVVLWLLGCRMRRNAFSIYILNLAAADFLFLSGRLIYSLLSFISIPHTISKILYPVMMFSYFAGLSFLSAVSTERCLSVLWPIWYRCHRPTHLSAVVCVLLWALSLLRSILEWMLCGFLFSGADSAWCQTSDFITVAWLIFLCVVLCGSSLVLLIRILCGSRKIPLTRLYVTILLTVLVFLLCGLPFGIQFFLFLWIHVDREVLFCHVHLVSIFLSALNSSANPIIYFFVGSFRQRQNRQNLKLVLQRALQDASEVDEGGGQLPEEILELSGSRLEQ
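Material: HEK293 cells stably expressing human MrgX1 receptor | Quantity: 15,000 cells per well | Times: Cells plated overnight, dye loaded 0.5 h 37 °C, 0.5 h room temperature | Measured by: Kinetic Fluo-4 NW fluorescence of intracellular calcium | Control set: Positive and negative controls per plate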
MrgX1 antag = human MrgX1 receptor antagonism, primary screen; Q96LB2; MRGX1-HEK293 calcium flux, Fluo-4, BAM8-22 antagonism; active compounds read low; B-score at 10 µM; 310,000 compounds, 1.3% hits; AID 588676;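 active = calcium-response B-score plate-corrected more than 3 library SD below zero, starting fluorescence within 5 deviations, no agonist response on first addition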;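 also: peak minus trough fluorescence over baseline after final BAM8-22 challenge near maximal dose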
MrgX1 PAM = allosterically activates human MrgX1 receptor signaling. B-score at 10 µM. 310,000 compounds, 0.63% hits. MrgX1-HEK293, Fluo-4 calcium flux, FDSS; active compounds read high. AID 588675;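 active = plate-corrected calcium response at least 3 library SD above typical, normal starting fluorescence, not activating the receptor alone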;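 also: compound read alongside a low EC10 to EC30 dose of BAM8-22 agonist; peak minus trough fluorescence over baseline measured at the second addition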
RGS4 pot = potentiators or activators of RGS4; HEK293 M3R/inducible RGS4, carbachol calcium flux Fluo4; active compounds read low; B-score at 10 µM; 310,000 compounds, 0.92% hits;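 active = B-score of the integrated calcium signal more than 4 SD below the library mean, with starting fluorescence not abnormally high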;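 also: negative B-score means reduced calcium response which marks RGS4 activation or potentiation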
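Assay system: Inducible-RGS4 HEK293 cells carrying M3 receptor | Schedule: Compound preincubation 20 min at room temperature before agonist | Signal: Kinetic calcium fluorescence imaging with Fluo4-AM dye, 2 µM | Read-out basis: B score from integrated fluorescence ratio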
RGS4 inh = inhibitors of human RGS4 | P49798 | HEK293 M3R/RGS4 inducible, Fluo-4 calcium flux; active compounds read high; triggered by carbachol at its EC20 | B-score at 10 µM | 310,000 compounds, 0.45% hits | AID 463165;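 active = B-score, a plate-corrected calcium signal, over three deviations above library mean, with baseline fluorescence within five deviations of library mean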;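 also: RGS4 expression induced by doxycycline in cells with stable M3 receptor; B-score is computed from the integrated fluorescence ratio over baseline after carbachol; higher B-score means a larger calcium signal and so more RGS4 inhibition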
MrgX1 PAM conf = reconfirmed allosteric activator of human MrgX1 receptor; shares compounds with MrgX1 PAM; MrgX1-HEK293, Fluo-4 calcium fluorescence, FDSS; activation (ratio percentage), % at 10 µM; 1,200 compounds, 13% hits;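 active = ratio at least 3 SD above the weak peptide control, stable starting fluorescence, no direct agonism earlier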;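 also: compound followed by low BAM8-22 agonist challenge near EC20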
HEK293 Ca flux = MrgX1 antagonist counter-screen hit in parental HEK293 cells; 4,000 compounds, 2% hits; fluorescence ratio F(max-min)/F0 at 10 µM; shares compounds with MrgX1 antag; AID 624111; Fluo-4 calcium fluorescence, FDSS;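 active = duplicate-averaged calcium fluorescence ratio at least three times the standard deviation of buffer wells, a nonspecific response in parental cells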
HEK293 Ca counter = counter-screen for MrgX1 allosteric activators: effect in parental HEK293 cells | fluorescence ratio F(max-min)/F0 at 10 µM | parental HEK293 calcium flux, Fluo-4 fluorescence ratio; active compounds read high | 4,000 compounds, 0.4% hits | shares compounds with MrgX1 antag;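 active = calcium fluorescence ratio, averaged over duplicates, at least 3 SD of the buffer-well ratio, meaning a nonspecific response in receptor-free cells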;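 also: untransfected parental HEK293 lacking MrgX1 used as counterscreen for MrgX1 allosteric activators; fluorescence change taken during the second addition on a kinetic imager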
HEK293 Ca cntr2 = MrgX1 activator counter-screen hit in parental HEK293 cells | shares compounds with MrgX1 antag | Fluo-4 calcium fluorescence (FDSS); active compounds read high | fluorescence ratio F(max-min)/F0 at 10 µM | 4,000 compounds, 8.7% hits;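 active = calcium fluorescence ratio at least three times the spread of buffer wells, meaning a non-specific response in parental cells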
Numbers without * were called inactive; i = inactive; . = no result shown.

SMILES	MrgX1 agonist	MrgX1 antag	MrgX1 PAM	RGS4 pot	RGS4 inh	MrgX1 PAM conf	HEK293 Ca flux	HEK293 Ca counter	HEK293 Ca cntr2
CCOCCCNc1ncnc2c1nc1n2CCCC1	i	i	i	i	i	.	.	.	.
CC1CCCN(S(=O)(=O)c2ccc(C(=O)Nc3nnc(-c4ccccc4Cl)o3)cc2)C1 (stereo unspecified)	i	i	8.7*	i	i	i	i	i	i
CCOP(=O)(OCC)C(NC(=O)/C=C/c1ccc(OC)cc1)c1ccccc1 (stereo unspecified)	i	i	i	i	i	.	.	.	.
CCCNC(=O)OCC12CC3CC(CC(C3)C1)C2	i	i	9.7*	i	i	i	i	i	i
Cc1ccc(/C=C/C(=O)c2ccccc2)cc1	i	i	i	i	i	.	.	.	.
Cc1cc(C)n2nc(C(=O)N/N=C/c3cn(C)nc3C)nc2n1	i	i	i	i	i	.	.	.	.
CC(=O)c1ccccc1NC(=O)c1ccc2c(c1)NC(=O)C(C)S2 (stereo unspecified)	i	i	i	i	i	.	.	.	.
O=C(NCC1CCCCC1)c1cccnc1Cl	i	i	i	i	i	.	.	.	.
O=C1NC(Cc2ccccc2)C(=O)Nc2ccc(Br)cc21 (stereo unspecified)	i	i	9.1*	i	i	i	i	i	i
O=c1c2ccccc2c2ccccc2c(=O)n1CC1CCCO1 (stereo unspecified)	i	i	9.2*	i	i	i	i	i	i
CC(C)c1ccc(-c2csc3ncnc(N4CCN(C)CC4)c23)cc1	i	i	7.3*	i	i	i	i	i	i
CCN(CC)C(=O)c1cc2sc3ccccc3c2s1	i	i	9.1*	i	i	i	i	i	i
CC1CN(CCn2cnc3c(N)ncnc32)CC(C)O1 (stereo unspecified)	i	i	i	i	i	.	.	.	.
CC1CCCC(C)N1C(=O)c1cc(-c2ccc3c(c2)OCO3)on1 (stereo unspecified)	i	i	11*	i	i	i	i	i	i
CSCCCNC(=S)Nc1cccc(S(=O)(=O)NC2=NCCC2)c1	i	i	i	i	i	.	.	.	.
CNC(=O)CSc1nc2[nH]ncc2c(=O)[nH]1	i	i	i	i	i	.	.	.	.
S=C(NCCCN1CCOCC1)Nc1cccc(Cl)c1	i	i	11*	i	i	i	i	i	i
c1ccc(Sc2ncnc3ccccc23)cc1	i	i	18*	i	i	28%*	i	i	i
COc1ccc(N(C)C(=O)c2oc(=O)c3ccccc3c2-c2ccc(C)cc2)c(OC)c1	i	i	i	i	i	.	.	.	.
CN1c2ccccc2Oc2nnc(N3CCN(Cc4ccccc4)CC3)cc21	i	i	12*	i	i	i	i	i	i
Cc1ccc2c(c1)[nH]c1c(N3CCN(Cc4ccccc4)CC3)ncnc12	i	i	i	i	i	.	.	.	.
CCC1Nc2ncnc(N3CCCCC3)c2N(Cc2ccccc2)C1=O (stereo unspecified)	i	i	7.5*	i	i	i	i	i	i
CN1CCN(c2ccc(Cl)cc2NC(=O)C2COc3ccccc3O2)CC1 (stereo unspecified)	i	i	6.5*	i	i	i	i	i	i
Cc1onc(-c2ccccc2)c1C(=O)NC(=S)NNC(=O)c1ccc(O)cc1	i	i	i	i	i	.	.	.	.
NC(=O)c1ccc(NC(=O)COc2coc(CN3CCc4ccccc4C3)cc2=O)cc1	i	i	i	i	i	.	.	.	.
CCO[C@H]1OC(C(=O)N2CCN(Cc3ccccc3)CC2)=C[C@@H](c2coc3ccccc3c2=O)[C@@H]1CCCO	i	i	i	i	i	.	.	.	.
